The target of series [1] is T1, Protein-arginine deiminase type-2 (Homo sapiens, UniProt Q9Y2J8). Nature of the series: Binding affinity to human PAD2 expressed in HEK293T cells assessed as protein occupancy preincubated for 15 mins followed by ionomycin addition measured after 1 hr in presence of CaCl2 by RIBFA probe based SDS-PAGE analysis. In kind it is cell-based. The essentials: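 Adherent HEK293T/PAD2 cells at 80–90% confluence in HBS with 2 mM CaCl₂ at 37 °C. Inhibitor (in DMSO) added for 15 min, then ionomycin (0.5 μM final) for 1 h. Cells washed and lysed in 1% Triton X-100. Lysate (2 μg/μL) labelled with RIBFA probe (2 μM) plus 2 mM CaCl₂ for 1 h at 37 °C. PAD2 occupancy expressed relative to DMSO control.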

Series [2] deals with T1, Protein-arginine deiminase type-2. The series is described as follows: Binding affinity to human PAD2 expressed in HEK293T cells assessed as protein occupancy at 25 uM preincubated for 15 mins followed by ionomycin addition measured after 1 hr in presence of CaCl2 by RIBFA probe based SDS-PAGE analysis relative to control. Format: cell-based. The essentials: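 Adherent HEK293T/PAD2 cells at 80–90% confluence in HBS with 2 mM CaCl₂ at 37 °C. Inhibitor (in DMSO) added for 15 min, then ionomycin (0.5 μM final) for 1 h. Cells washed and lysed in 1% Triton X-100. Lysate (2 μg/μL) labelled with RIBFA probe (2 μM) plus 2 mM CaCl₂ for 1 h at 37 °C. Gel resolved and fluorescence scanned (~546/579 nm). PAD2 occupancy expressed relative to DMSO control.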

The target is the same in series [3]. Nature of the series: Binding affinity to human PAD2 expressed in HEK293T cells assessed as decrease in histone H3 citrulination incubated for 3 hrs in presence of ionomycin/CaCl2 by SDS-PAGE analysis. In kind it is cell-based. The method in brief: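 HEK293T stably overexpressing human PAD2, 4 × 10⁵ cells in HBS, given ionomycin (10 μM), CaCl₂ (1 mM) and varying inhibitor concentrations (1% DMSO) for 3 h. Lysed with 1% Triton X-100 and sonicated at 0 °C. 1 μg protein run on SDS-PAGE, western blotted with antibodies to histone H3 and to citrullinated H3 (Cit 2,8,17), and imaged on Licor. EC50 taken from CitH3 intensity.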

Series [4] is described as follows: Safety index, ratio of compound EC50 to BB-Cl-amide EC50 for cytotoxicity against HEK293T cells. Format: cell-based, HEK-293T. Particulars: human, read-out: Ratio EC50.
The species named for series [5] is Homo sapiens. Nature of the series: Selectivity ratio of Kinact/Ki for recombinant His6-tagged PAD1 (unknown origin) to Kinact/Ki for recombinant full length N-terminal GST-tagged human PAD4 expressed in Escherichia coli Rosetta cells. The essentials:
(§1)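 Enzyme at 2.0 μM (PAD1, PAD2, PAD4) or 5.0 μM (PAD3) incubated at 37 °C with various inhibitor concentrations in 50 mM HEPES, 10 mM CaCl₂, 2 mM DTT, pH 7.6. Timed aliquots moved into substrate mix: 10 mM BAEE, or 10 mM BAA for PAD3. […] Selectivity ratios taken from these values.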

For series [6], the species on record is Homo sapiens. The series is described as follows: Selectivity ratio of Kinact/Ki for recombinant human PAD2 expressed in Escherichia coli BL21(DE3)pLysS cells to Kinact/Ki for recombinant full length N-terminal GST-tagged human PAD4 expressed in Escherichia coli Rosetta cells. The method in brief:
as §1

Series [7] is filed under the species Homo sapiens. The series is described as follows: Selectivity ratio of Kinact/Ki for recombinant His6-tagged PAD3 (unknown origin) to Kinact/Ki for recombinant full length N-terminal GST-tagged human PAD4 expressed in Escherichia coli Rosetta cells. The method in brief: as §1
The species entered for series [8] is Homo sapiens. The series is described as follows: Selectivity ratio of Kinact/Ki for recombinant human PAD2 expressed in Escherichia coli BL21(DE3)pLysS to Kinact/Ki for recombinant His6-tagged PAD3 (unknown origin). The essentials:
as §1

The species named for series [9] is Homo sapiens. The series is described as follows: Selectivity ratio of Kinact/Ki for recombinant His6-tagged PAD1 (unknown origin) to Kinact/Ki for recombinant human PAD2 expressed in Escherichia coli BL21(DE3)pLysS cells. The essentials:
as §1

For series [10], the species on record is Homo sapiens. The series is described as follows: Selectivity ratio of Kinact/Ki for recombinant His6-tagged PAD3 (unknown origin) to Kinact/Ki for recombinant human PAD2 expressed in Escherichia coli BL21(DE3)pLysS cells. The essentials:
as §1

Series [11] is filed under the species Homo sapiens. Nature of the series: Selectivity ratio of Kinact/Ki for recombinant full length N-terminal GST-tagged human PAD4 expressed in Escherichia coli Rosetta cells to Kinact/Ki for recombinant human PAD2 expressed in Escherichia coli BL21(DE3)pLysS cells. The method in brief: as §1
The species named for series [12] is Homo sapiens. Nature of the series: Selectivity ratio of Kinact/Ki for recombinant His6-tagged PAD1 (unknown origin) to Kinact/Ki for recombinant His6-tagged PAD3 (unknown origin). The method in brief: as §1
The species named for series [13] is Homo sapiens. Nature of the series: Selectivity ratio of Kinact/Ki for recombinant full length N-terminal GST-tagged human PAD4 expressed in Escherichia coli Rosetta to Kinact/Ki for recombinant His6-tagged PAD3 (unknown origin). The method in brief: as §1
For series [14], the species on record is Homo sapiens. Nature of the series: Selectivity ratio of Kinact/Ki for recombinant human PAD2 expressed in Escherichia coli BL21(DE3)pLysS cells to Kinact/Ki for recombinant His6-tagged PAD1 (unknown origin). The method in brief:
as §1

Series [15] concerns the target Protein-arginine deiminase type-4 (Homo sapiens) (UniProt Q9UM07). Nature of the series: Ratio of Kinact to Ki for recombinant full length N-terminal GST-tagged human PAD4 expressed in Escherichia coli Rosetta cells preincubated for 10 mins followed by BAEE substrate addition measured after 15 mins by COLDER assay. The essentials:
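Enzyme at 2.0 μM (PAD1, PAD2, PAD4) or 5.0 μM (PAD3) incubated at 37 °C with various inhibitor concentrations in 50 mM HEPES, 10 mM CaCl₂, 2 mM DTT, pH 7.6. Timed aliquots moved into substrate mix: 10 mM BAEE, or 10 mM BAA for PAD3. Selectivity ratios taken from these values.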

Molecules are shown by their SMILES.

T1 sequence (Q9Y2J8 whole entry): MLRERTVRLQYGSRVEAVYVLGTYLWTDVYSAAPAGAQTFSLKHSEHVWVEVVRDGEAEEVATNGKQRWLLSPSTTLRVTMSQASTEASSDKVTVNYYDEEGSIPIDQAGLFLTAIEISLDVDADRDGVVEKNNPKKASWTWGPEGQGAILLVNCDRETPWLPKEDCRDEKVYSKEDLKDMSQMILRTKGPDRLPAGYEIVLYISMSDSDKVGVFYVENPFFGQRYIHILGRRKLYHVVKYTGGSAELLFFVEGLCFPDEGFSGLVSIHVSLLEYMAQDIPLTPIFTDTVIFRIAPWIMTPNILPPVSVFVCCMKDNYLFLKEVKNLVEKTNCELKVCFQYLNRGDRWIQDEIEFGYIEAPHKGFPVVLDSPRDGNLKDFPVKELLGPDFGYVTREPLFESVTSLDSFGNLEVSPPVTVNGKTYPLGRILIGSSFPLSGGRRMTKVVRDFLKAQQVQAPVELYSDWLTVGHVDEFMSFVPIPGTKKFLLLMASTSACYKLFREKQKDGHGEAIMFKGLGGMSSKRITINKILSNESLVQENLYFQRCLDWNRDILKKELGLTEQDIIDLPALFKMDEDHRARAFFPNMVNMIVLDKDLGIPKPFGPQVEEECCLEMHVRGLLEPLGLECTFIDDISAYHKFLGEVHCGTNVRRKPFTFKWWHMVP
Sequence of Protein-arginine deiminase type-4 (Homo sapiens) (Q9UM07 whole entry): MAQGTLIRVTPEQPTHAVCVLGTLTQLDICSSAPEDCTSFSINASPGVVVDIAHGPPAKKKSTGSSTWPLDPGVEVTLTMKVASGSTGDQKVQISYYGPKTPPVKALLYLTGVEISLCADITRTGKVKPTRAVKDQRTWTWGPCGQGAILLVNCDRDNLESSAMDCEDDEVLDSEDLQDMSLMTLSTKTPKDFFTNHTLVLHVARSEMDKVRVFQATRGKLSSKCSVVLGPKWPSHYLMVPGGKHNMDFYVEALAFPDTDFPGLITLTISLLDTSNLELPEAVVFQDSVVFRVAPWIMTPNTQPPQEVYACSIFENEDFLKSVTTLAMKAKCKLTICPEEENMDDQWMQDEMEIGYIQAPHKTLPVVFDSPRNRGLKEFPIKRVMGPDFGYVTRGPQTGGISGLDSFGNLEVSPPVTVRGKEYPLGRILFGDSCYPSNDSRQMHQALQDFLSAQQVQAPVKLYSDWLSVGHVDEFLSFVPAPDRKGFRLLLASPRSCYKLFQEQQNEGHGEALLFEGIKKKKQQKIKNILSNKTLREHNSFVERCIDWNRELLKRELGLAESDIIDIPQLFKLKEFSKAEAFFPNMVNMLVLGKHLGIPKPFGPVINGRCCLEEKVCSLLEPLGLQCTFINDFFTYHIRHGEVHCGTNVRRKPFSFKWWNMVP

The EC50 is the concentration giving half of the maximal effect. As to `CCOc1cccc2c1nc([C@H](CCCNC(=N)CF)NC(=O)c1cccc3c1C(=O)NC3)n2C`, the results for the EC50 in series [1] and in series [3] were 8.3 µM and 2.7 µM, respectively. Moreover, in [2], the Activity was more than 60%. In series [4], the selectivity ratio was more than 30. Also, the Selectivity ratio in [5] was 65; in [6], 95; in series [7] it was 1.2; in series [8], 79.

For `CCN1Cc2cccc(C(=O)N[C@@H](CCCNC(=N)CF)c3nc4ccccc4[nH]3)c2C1=O`, the Selectivity ratio in [9] was determined as 3.4; in [10], 1; in series [11] it was 1.

Turning to `COc1ccc2c(c1)nc([C@H](CCCNC(=N)CF)NC(=O)c1cccc3c1C(=O)NC3)n2C`, the EC50 in [1] was 5.9 µM; in series [3], 2.1 µM. Further, the Activity in series [2] was more than 60%. The selectivity ratio in series [4] was more than 30. The Selectivity ratio was 121 in series [12], 114 in series [8] and 1.2 in series [13].

On to `CCN1Cc2cccc(C(=O)N[C@@H](CCCNC(=N)CF)c3nc4c(OC)cccc4n3C)c2C1=O`, for which the Activity in series [2] was less than 37%. Besides, the Selectivity ratio in series [5] worked out at 16; in series [6], 85; in series [7], 1; in series [8], 85; in series [14], 5.

Turning to `COc1cccc2c1nc([C@H](CCCNC(=N)CF)NC(=O)c1cccc3c1C(=O)N(C(C)C)C3)n2C`, in series [2], the Activity is less than 37%. In addition, the Selectivity ratio in series [12] was found to be 32; in series [8] it was 58; in series [13], 2.6.

As for `N=C(CF)NCCC[C@H](NC(=O)c1ccccc1C(=O)O)c1nc2ccccc2[nH]1`, the Selectivity ratio in series [9] stood at 11; in series [10], 4.3; in series [11], 16.

As for `COc1ccc2[nH]c([C@H](CCCNC(=N)CCl)NC(=O)c3cccc4c3C(=O)NC4)nc2c1`, the Selectivity ratio is 95 in series [6], 7.3 in series [12], 3.5 to 114 in [8] and 2.2 in [13].

For the compound `COc1cccc2c1nc([C@H](CCCNC(=N)CF)NC(=O)c1cccc3c1C(=O)NC3)n2C`, the EC50 in series [1] is 9.5 µM; in series [3] it was 0.4 µM. Moreover, the Activity in series [2] is more than 60%. Further, the selectivity ratio in series [4] was more than 30. The Selectivity ratio in [6] amounted to 15; in series [12], 29; in series [8], 47; in series [13], 3.2; in series [14] it was 1.6.

`COc1cccc2c1nc([C@H](CCCNC(=N)CF)NC(=O)c1cccc3c1C(=O)N(C)C3)n2C`: the Activity in [2] was less than 37%. Further, the Selectivity ratio amounted to 30 in series [12], 106 in series [8] and 1.1 in [13].

On to `COc1cccc2c1nc([C@H](CCCNC(=N)CF)NC(=O)c1cccc3c1C(=O)N(C1CC1)C3)n2C`, for which, in series [2], the Activity was less than 37%. The Selectivity ratio in series [12] was 38; in series [8], 77; in series [13], 3.8.

For the compound `N=C(CCl)NCCC[C@H](NC(=O)c1ccccc1C(=O)O)c1nc2ccccc2[nH]1`, the values for the Selectivity ratio in series [9], in series [10] and in series [11] were 8.3, 6.2 and 9, respectively.

Regarding `CCn1c([C@H](CCCNC(=N)CF)NC(=O)c2cccc3c2C(=O)NC3)nc2ccccc21`, the Selectivity ratio came to 33 in [6]; 37 in series [12]; 56 in series [8]; 1.7 in [13]; 2 in [14].

Regarding `CCN1Cc2cccc(C(=O)N[C@@H](CCCNC(=N)CF)c3nc4ccccc4n3CC)c2C1=O`, the Selectivity ratio is 19 in series [5], 33 in [6], 1 in [7] and 2 in series [14].

As for `COc1ccc2[nH]c([C@H](CCCNC(=N)CF)NC(=O)c3cccc4c3C(=O)NC4)nc2c1`, the Selectivity ratio in series [6] was 95; in series [12], 13; in series [8], 5.4 to 114; in [13], 3.5.

`CCN1Cc2cccc(C(=O)N[C@@H](CCCNC(=N)CCl)c3nc4ccccc4n3C)c2C1=O`: the Selectivity ratio amounted to 21 in series [12], 19 in series [8] and 1.2 in series [13].

With `CCn1c([C@H](CCCNC(=N)CF)NC(=O)c2cccc3c2C(=O)NC3)nc2c(OC)cccc21`, the values for the EC50 in series [1] and in series [3] were 7.6 µM and 2.4 µM, respectively. Moreover, in [2], the Activity was more than 60%. The selectivity ratio in series [4] was more than 30. The Selectivity ratio in series [5] was determined as 38; in series [6], 32; in series [7], 1.

Take `N=C(CF)NCCC[C@H](NC(=O)c1ccc(-c2ccccc2)cc1)c1nc2ccccc2[nH]1`: the Ratio in series [15] worked out at 3750 M⁻¹ min⁻¹. Further, in series [1], the EC50 was determined as 20.6 µM.

These data come from ChEMBL document CHEMBL4177546, “Development of a Selective Inhibitor of Protein Arginine Deiminase 2” (J Med Chem, 2017).
